# System: Mycobacterium tuberculosis
# Assay: Antimycobacterial activity against isoniazid/rifampicin/ethambutol/pyrazinamide/streptomycin/kanamycin/para-aminosalicylic acid/prothionamide multidrug-resistant Mycobacterium tuberculosis assessed as inhibition of bacterial growth under 7H9 medium condition after 7 to 14 days in presence of tylo-xapol by broth microdilution method
# Format: functional
# Settings: time 7-14 day
# Procedure, shortened: (§1)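 Clinical MDR/XDR Mtb strains tested by broth microdilution in GAST or 7H9 with tyloxapol (0.05%), BSA fraction V (5 g/L) and NaCl (0.8 g/L) plus a carbon source. Compounds were dosed from DMSO stocks against DMSO vehicle controls. Inoculum was 10⁴-10⁵ cells per assay, with growth monitored at days 7 and 14. MIC is the concentration causing >99% inhibition.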
row,Compound,MIC [µM]
1,CCCCCCCCCCCC(=O)NS(=O)(=O)OC[C@H]1O[C@@H](n2cnc3c(N)ncnc32)[C@H](O)[C@@H]1O,12.5
2,C=CCCCCCCCCC(=O)NS(=O)(=O)OC[C@H]1O[C@@H](n2cnc3c(N)ncnc32)[C@H](O)[C@@H]1O,6.25
3,Nc1ncnc2c1ncn2[C@@H]1O[C@H](COS(=O)(=O)NC(=O)CCCCCCCCCCOc2ccccc2)[C@@H](O)[C@H]1O,12.5
4,CCCCCCCCCCCCCC(=O)NS(=O)(=O)OC[C@H]1O[C@@H](n2cnc3c(N)ncnc32)[C@H](O)[C@@H]1O,12.5

# System: Mycobacterium tuberculosis
# Assay: Antimycobacterial activity against isoniazid/rifampicin/ethambutol/kanamycin/ofloxacin multidrug-resistant Mycobacterium tuberculosis assessed as inhibition of bacterial growth under GAST medium condition after 7 to 14 days by broth microdilution method
# Format: functional
# Settings: time 7-14 day
# Procedure, shortened: as §1
row,Compound,MIC [µM]
1,CCCCCCCCCCCC(=O)NS(=O)(=O)OC[C@H]1O[C@@H](n2cnc3c(N)ncnc32)[C@H](O)[C@@H]1O,3.13
2,C=CCCCCCCCCC(=O)NS(=O)(=O)OC[C@H]1O[C@@H](n2cnc3c(N)ncnc32)[C@H](O)[C@@H]1O,3.13
3,CCCCCCCCCCCCCC(=O)NS(=O)(=O)OC[C@H]1O[C@@H](n2cnc3c(N)ncnc32)[C@H](O)[C@@H]1O,6.25

# System: Mycobacterium tuberculosis
# Assay: Antimycobacterial activity against isoniazid/rifampicin/ethambutol/streptomycin/ofloxacin/para-aminosalicylic acid/prothionamide multidrug-resistant Mycobacterium tuberculosis assessed as inhibition of bacterial growth under 7H9 medium condition after 7 to 14 days by broth microdilution method
# Format: functional
# Settings: time 7-14 day
# Procedure, shortened: as §1
row,Compound,MIC [µM]
1,CCCCCCCCCCCC(=O)NS(=O)(=O)OC[C@H]1O[C@@H](n2cnc3c(N)ncnc32)[C@H](O)[C@@H]1O,12.5
2,C=CCCCCCCCCC(=O)NS(=O)(=O)OC[C@H]1O[C@@H](n2cnc3c(N)ncnc32)[C@H](O)[C@@H]1O,25
3,Nc1ncnc2c1ncn2[C@@H]1O[C@H](COS(=O)(=O)NC(=O)CCCCCCCCCCOc2ccccc2)[C@@H](O)[C@H]1O,50
4,CCCCCCCCCCCCCC(=O)NS(=O)(=O)OC[C@H]1O[C@@H](n2cnc3c(N)ncnc32)[C@H](O)[C@@H]1O,12.5

# System: Mycobacterium tuberculosis
# Assay: Antimycobacterial activity against isoniazid/rifampicin/ethambutol/streptomycin/ofloxacin/para-aminosalicylic acid/prothionamide multidrug-resistant Mycobacterium tuberculosis assessed as inhibition of bacterial growth under GAST medium condition after 7 to 14 days by broth microdilution method
# Format: functional
# Settings: time 7-14 day
# Procedure, shortened: as §1
row,Compound,MIC [µM]
1,CCCCCCCCCCCC(=O)NS(=O)(=O)OC[C@H]1O[C@@H](n2cnc3c(N)ncnc32)[C@H](O)[C@@H]1O,12.5
2,C=CCCCCCCCCC(=O)NS(=O)(=O)OC[C@H]1O[C@@H](n2cnc3c(N)ncnc32)[C@H](O)[C@@H]1O,3.13
3,Nc1ncnc2c1ncn2[C@@H]1O[C@H](COS(=O)(=O)NC(=O)CCCCCCCCCCOc2ccccc2)[C@@H](O)[C@H]1O,625
4,CCCCCCCCCCCCCC(=O)NS(=O)(=O)OC[C@H]1O[C@@H](n2cnc3c(N)ncnc32)[C@H](O)[C@@H]1O,12.5

# System: Mycobacterium tuberculosis
# Assay: Antimycobacterial activity against isoniazid/rifampicin/ethambutol/para-aminosalicylic acid extensively drug-resistant Mycobacterium tuberculosis assessed as inhibition of bacterial growth under GAST medium condition after 7 to 14 days by broth microdilution method
# Format: functional
# Settings: time 7-14 day
# Procedure, shortened: as §1
row,Compound,MIC [µM]
1,CCCCCCCCCCCC(=O)NS(=O)(=O)OC[C@H]1O[C@@H](n2cnc3c(N)ncnc32)[C@H](O)[C@@H]1O,6.25
2,C=CCCCCCCCCC(=O)NS(=O)(=O)OC[C@H]1O[C@@H](n2cnc3c(N)ncnc32)[C@H](O)[C@@H]1O,3.13
3,CCCCCCCCCCCCCC(=O)NS(=O)(=O)OC[C@H]1O[C@@H](n2cnc3c(N)ncnc32)[C@H](O)[C@@H]1O,6.25

# System: Mycobacterium tuberculosis
# Assay: Antimycobacterial activity against isoniazid/rifampicin/ethambutol/pyrazinamide/streptomycin/kanamycin/para-aminosalicylic acid/prothionamide multidrug-resistant Mycobacterium tuberculosis assessed as inhibition of bacterial growth under 7H9 medium condition after 7 to 14 days by broth microdilution method
# Format: functional
# Settings: time 7-14 day
# Procedure, shortened: as §1
row,Compound,MIC [µM]
1,CCCCCCCCCCCC(=O)NS(=O)(=O)OC[C@H]1O[C@@H](n2cnc3c(N)ncnc32)[C@H](O)[C@@H]1O,12.5
2,C=CCCCCCCCCC(=O)NS(=O)(=O)OC[C@H]1O[C@@H](n2cnc3c(N)ncnc32)[C@H](O)[C@@H]1O,50
3,Nc1ncnc2c1ncn2[C@@H]1O[C@H](COS(=O)(=O)NC(=O)CCCCCCCCCCOc2ccccc2)[C@@H](O)[C@H]1O,12.5
4,CCCCCCCCCCCCCC(=O)NS(=O)(=O)OC[C@H]1O[C@@H](n2cnc3c(N)ncnc32)[C@H](O)[C@@H]1O,25

# System: Mycobacterium tuberculosis
# Assay: Antimycobacterial activity against isoniazid/rifampicin/ethambutol/para-aminosalicylic acid extensively drug-resistant Mycobacterium tuberculosis assessed as inhibition of bacterial growth under 7H9 medium condition after 7 to 14 days by broth microdilution method
# Format: functional
# Settings: time 7-14 day
# Procedure, shortened: as §1
row,Compound,MIC [µM]
1,CCCCCCCCCCCC(=O)NS(=O)(=O)OC[C@H]1O[C@@H](n2cnc3c(N)ncnc32)[C@H](O)[C@@H]1O,6.25
2,C=CCCCCCCCCC(=O)NS(=O)(=O)OC[C@H]1O[C@@H](n2cnc3c(N)ncnc32)[C@H](O)[C@@H]1O,12.5
3,Nc1ncnc2c1ncn2[C@@H]1O[C@H](COS(=O)(=O)NC(=O)CCCCCCCCCCOc2ccccc2)[C@@H](O)[C@H]1O,12.5
4,CCCCCCCCCCCCCC(=O)NS(=O)(=O)OC[C@H]1O[C@@H](n2cnc3c(N)ncnc32)[C@H](O)[C@@H]1O,6.25

# System: Mycobacterium tuberculosis
# Assay: Antimycobacterial activity against isoniazid/rifampicin/ethambutol/pyrazinamide/streptomycin/kanamycin/para-aminosalicylic acid/prothionamide multidrug-resistant Mycobacterium tuberculosis assessed as inhibition of bacterial growth under GAST medium condition after 7 to 14 days by broth microdilution method
# Format: functional
# Settings: time 7-14 day
# Procedure, shortened: as §1
row,Compound,MIC [µM]
1,CCCCCCCCCCCC(=O)NS(=O)(=O)OC[C@H]1O[C@@H](n2cnc3c(N)ncnc32)[C@H](O)[C@@H]1O,25
2,C=CCCCCCCCCC(=O)NS(=O)(=O)OC[C@H]1O[C@@H](n2cnc3c(N)ncnc32)[C@H](O)[C@@H]1O,3.13
3,Nc1ncnc2c1ncn2[C@@H]1O[C@H](COS(=O)(=O)NC(=O)CCCCCCCCCCOc2ccccc2)[C@@H](O)[C@H]1O,6.25
4,CCCCCCCCCCCCCC(=O)NS(=O)(=O)OC[C@H]1O[C@@H](n2cnc3c(N)ncnc32)[C@H](O)[C@@H]1O,12.5

# System: Mycobacterium tuberculosis
# Assay: Antimycobacterial activity against isoniazid/rifampicin/ethambutol/kanamycin/ofloxacin multidrug-resistant Mycobacterium tuberculosis assessed as inhibition of bacterial growth under 7H9 medium condition after 7 to 14 days by broth microdilution method
# Format: functional
# Settings: time 7-14 day
# Procedure, shortened: as §1
row,Compound,MIC [µM]
1,CCCCCCCCCCCC(=O)NS(=O)(=O)OC[C@H]1O[C@@H](n2cnc3c(N)ncnc32)[C@H](O)[C@@H]1O,6.25
2,C=CCCCCCCCCC(=O)NS(=O)(=O)OC[C@H]1O[C@@H](n2cnc3c(N)ncnc32)[C@H](O)[C@@H]1O,625
3,Nc1ncnc2c1ncn2[C@@H]1O[C@H](COS(=O)(=O)NC(=O)CCCCCCCCCCOc2ccccc2)[C@@H](O)[C@H]1O,12.5
4,CCCCCCCCCCCCCC(=O)NS(=O)(=O)OC[C@H]1O[C@@H](n2cnc3c(N)ncnc32)[C@H](O)[C@@H]1O,3.13

# Reference: ChEMBL document CHEMBL4765357, “Development of small-molecule inhibitors of fatty acyl-AMP and fatty acyl-CoA ligases in Mycobacterium tuberculosis” (Eur J Med Chem, 2020)
